# Measurements gathered from unrelated publications.
# Lines come from different studies, so protocols differ.
# Target: MAP kinase-interacting serine/threonine-protein kinase 2 (MKNK2, Homo sapiens, UniProt Q9HBH9)
SMILES,read-out,mode,method,concentration,measurement,result
Cn1cncc1[C@](O)(COc1ccc(C#N)cc1-c1ccc(OC(F)(F)F)cc1)c1ccc(C#N)cc1,cell-free assay,,competition with immobilised ligand,1 µM,remaining binding,85%
COc1ncccc1-c1cnn2ccc(N3CCN(C(=O)OC(C)C)CC3)nc12,binding,,competition with immobilised ligand,1 µM,remaining binding,100%
C#Cc1n[nH]c2c(-c3cn(C(C)c4ccccn4)c(=O)[nH]c3=O)cc(F)cc12 (stereo not shown),enzyme activity,inhibitor,,1 µM,inhibition,9.9%
COc1cc(Nc2ncc(F)c(Nc3ccc4c(n3)NC(=O)C(C)(C)O4)n2)cc(OC)c1OC,binding,,competition with immobilised ligand,10 µM,inhibition,100%
CC(C)(C)c1cc(C=C(C#N)C#N)cc(Br)c1O,enzyme activity,inhibitor,,0.5 µM,remaining activity,100%
N#CC1(c2ccccn2)CCN(Cc2cc(C(=O)O)c(=O)n3ccccc23)CC1,cell-free assay,,competition with immobilised ligand,1 µM,remaining binding,85%
O=c1[nH]c2ccccc2n1C1CCN(Cc2ccc(-c3[nH]c4cc5ncnc5cc4nc3-c3ccccc3)cc2)CC1,cell-free assay,,,0.5 µM,remaining signal,98.7%
Nc1ncc(-c2nc(N3CCOCC3)nc(N3CCOCC3)n2)c(C(F)F)n1,binding,,competition with immobilised ligand,10 µM,remaining binding,56%
Cc1nn(C)cc1-c1nc2c(N3CCN(Cc4ccc(Cl)cc4)CC3)c(Cl)cnc2[nH]1,binding,,competition with immobilised ligand,1 µM,remaining binding,46%
C#Cc1n[nH]c2c(-c3cn([C@@H](C)c4ccccc4)c(=O)[nH]c3=O)cc(F)cc12,enzyme activity,inhibitor,,0.1 µM,inhibition,-7.9%
